Source: ChEMBL document CHEMBL2034980, “N⁴-Phenyl-substituted 2-acetylpyridine thiosemicarbazones: cytotoxicity against human tumor cells, structure-activity relationship studies and investigation on the mechanism of action” (Bioorg Med Chem, 2012)
Activity calls are given as the source filed them.

Key:
[1] = system: MCF7; assay: Induction of apoptosis in human MCF7 cells assessed as appearance of autophagolysosomes at 1 uM after 48 hrs by acridine orange/ethidium bromide staining-based microscopy; assay type: functional, cell-based
In short: (§1)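 After 48 h at 1 μM, cells were incubated for 15 min in serum-free medium containing 1 μg mL⁻¹ acridine orange and 1 μg mL⁻¹ ethidium bromide. The medium was removed and cells imaged by inverted fluorescence microscopy (530–650 nm). Green/orange nuclear patterns and acidic cytoplasmic vacuoles were scored.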

[2] = system: MCF7; assay: Induction of apoptosis in human MCF7 cells assessed as irregularities in cellular shape at 1 uM after 48 hrs by DAPI staining; assay type: functional, cell-based
[3] = system: MCF7; assay: Induction of apoptosis in human MCF7 cells assessed as DNA fragmentation at 1 uM after 48 hrs by DAPI staining; assay type: functional, cell-based
In short: (§2)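 Cells were treated at 1 μM for 48 h, washed in PBS and fixed in 70% methanol for 30 min at room temperature. They were stained with 0.4 μg mL⁻¹ DAPI for 1 h in the dark, and nuclear condensation and fragmentation were scored by fluorescence microscopy (385–410 nm).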

[4] = system: MCF7; assay: Induction of apoptosis in human MCF7 cells assessed as membrane blebbing at 1 uM after 48 hrs by DAPI staining; assay type: functional, cell-based
[5] = system: T98G; assay: Cytotoxicity against human T98G cells expressing mutant p53 after 48 hrs by MTT assay; assay type: functional, cell-based; details: for IC50: read-out: IC50
In short: (§3)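 MTT assay. Cells were grown in DMEM with 10% FBS and penicillin/streptomycin at 37 °C under 5% CO2, seeded at 1–2×10^3 cells/well and treated 12 h later with 1×10^-12 to 1×10^-5 M ([…] from DMSO stock, final DMSO <0.5%) for 48 h. MTT was added at 0.5 mg mL⁻¹, formazan dissolved in DMSO and read at 570 nm. IC50 is the concentration giving 50% cytotoxicity. Quadruplicates, ≥3 independent experiments.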

[6] = system: T98G; assay: Induction of apoptosis in human T98G cells assessed as membrane blebbing at 1 uM after 48 hrs […]; assay type: functional, cell-based
[7] = system: T98G; assay: Induction of apoptosis in human T98G cells assessed as chromatin condensation at 1 uM after 48 hrs by acridine orange/ethidium bromide staining-based microscopy; assay type: functional, cell-based; in short: as §1
[8] = system: T98G; assay: Induction of apoptosis in human T98G cells assessed as irregularities in cellular shape at 1 uM after 48 hrs by DAPI staining; assay type: functional, cell-based
[9] = system: U-87MG ATCC; assay: Induction of apoptosis in human U87 cells assessed as appearance of autophagolysosomes at 1 uM after 48 hrs by acridine orange/ethidium bromide staining-based microscopy; assay type: functional, cell-based; in short: as §1
[10] = system: T98G; assay: Induction of apoptosis in human T98G cells assessed as cell shrinkage at 1 uM after 48 hrs by DAPI staining; assay type: functional, cell-based
[11] = system: MCF7; assay: Cytotoxicity against human MCF7 cells after 48 hrs by MTT assay; assay type: functional, cell-based; details: for IC50: MCF7, 48 h, read-out: IC50; in short: as §3
[12] = system: U-87MG ATCC; assay: Induction of apoptosis in human U87 cells assessed as cell shrinkage at 1 uM after 48 hrs by DAPI staining; assay type: functional, cell-based
[13] = system: T98G; assay: Induction of apoptosis in human T98G cells assessed as appearance of autophagolysosomes at 1 uM after 48 hrs by acridine orange/ethidium bromide staining-based microscopy; assay type: functional, cell-based; in short: as §1
[14] = system: MCF7; assay: Induction of apoptosis in human MCF7 cells assessed as chromatin condensation at 1 uM after 48 hrs by DAPI staining; assay type: functional, cell-based; in short: as §2
[15] = system: MCF7; assay: Induction of apoptosis in human MCF7 cells assessed as cell shrinkage at 1 uM after 48 hrs by DAPI staining; assay type: functional, cell-based
[16] = system: U-87MG ATCC; assay: Induction of apoptosis in human U87 cells assessed as DNA fragmentation at 1 uM after 48 hrs by DAPI staining; assay type: functional, cell-based; in short: as §2
[17] = system: T98G; assay: Induction of apoptosis in human T98G cells assessed as DNA fragmentation at 1 uM after 48 hrs by DAPI staining; assay type: functional, cell-based; in short: as §2
[18] = system: U-87MG ATCC; assay: Induction of apoptosis in human U87 cells assessed as irregularities in cellular shape at 1 uM after 48 hrs by DAPI staining; assay type: functional, cell-based
[19] = system: U-87MG ATCC; assay: Induction of apoptosis in human U87 cells assessed as chromatin condensation at 1 uM after 48 hrs by acridine orange/ethidium bromide staining-based microscopy; assay type: functional, cell-based; in short: as §1
[20] = system: T98G; assay: Induction of apoptosis in human T98G cells assessed as chromatin condensation at 1 uM after 48 hrs by DAPI staining; assay type: functional, cell-based; in short: as §2
[21] = system: U-87MG ATCC; assay: Induction of apoptosis in human U87 cells assessed as chromatin condensation at 1 uM after 48 hrs by DAPI staining; assay type: functional, cell-based; in short: as §2
[22] = Haemolytic activity in human RBC after 1 hr by photometry; assay type: ADME, cell-based; details: Erythrocyte
In short: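 Human EDTA blood was spun at 700xg for 10 min and the erythrocytes washed three times in cold PBS pH 7.4, then resuspended in it. Cells were incubated with varying compound concentrations for 1 h at 37 °C with shaking. After centrifugation, released haemoglobin was read at 540 nm to give the IC50. Mean ± SD, n = 4.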

[23] = system: MCF7; assay: Induction of apoptosis in human MCF7 cells assessed as chromatin condensation at 1 uM after 48 hrs by acridine orange/ethidium bromide staining-based microscopy; assay type: functional, cell-based; in short: as §1
[24] = system: U-87MG ATCC; assay: Induction of apoptosis in human U87 cells assessed as membrane blebbing at 1 uM after 48 hrs by DAPI staining; assay type: functional, cell-based
[25] = system: U-87MG ATCC; assay: (§4) Cytotoxicity against human U87 cells expressing wild-type p53 after 48 hrs by MTT assay; assay type: functional, cell-based; in short: as §3
[26] = as §4; assay type: functional, cell-based, U-87MG ATCC; details: U-87 MG, read-out: IC50; in short: as §3

CC(=NNC(S)=Nc1ccccc1Cl)c1ccccn1 (mixture of isomers)
0.16 nM: IC50 [11]
active: Activity [1] | Activity [2] | Activity [3] | Activity [4] | Activity [5] Dose-dependent effect | Activity [6] | Activity [7] | Activity [8] | Activity [9] | Activity [10] | Activity [11] Dose-dependent effect | Activity [12] | Activity [13] | Activity [14] | Activity [15] | Activity [16] | Activity [17] | Activity [18] | Activity [19] | Activity [20] | Activity [21] | Activity [23] | Activity [24] | Activity [25] Dose-dependent effect
2.6 nM: IC50 [26]
> 10000 nM: IC50 [22]
1.1 nM: IC50 [5]

CC(=NNC(=S)Nc1ccc(I)cc1)c1ccccn1 (mixture of isomers)
active: Activity [1] | Activity [2] | Activity [3] | Activity [4] | Activity [5] Dose-dependent effect | Activity [6] | Activity [7] | Activity [8] | Activity [9] | Activity [10] | Activity [11] Dose-dependent effect | Activity [12] | Activity [13] | Activity [14] | Activity [15] | Activity [16] | Activity [17] | Activity [18] | Activity [19] | Activity [20] | Activity [21] | Activity [23] | Activity [24] | Activity [25] Dose-dependent effect
64 nM: IC50 [5]
6.6 nM: IC50 [11]
59 nM: IC50 [26]
> 10000 nM: IC50 [22]

CC(=NNC(=S)Nc1cccc(I)c1)c1ccccn1 (mixture of isomers)
active: Activity [1] | Activity [2] | Activity [3] | Activity [4] | Activity [5] Dose-dependent effect | Activity [6] | Activity [7] | Activity [8] | Activity [9] | Activity [10] | Activity [11] Dose-dependent effect | Activity [12] | Activity [13] | Activity [14] | Activity [15] | Activity [16] | Activity [17] | Activity [18] | Activity [19] | Activity [20] | Activity [21] | Activity [23] | Activity [24] | Activity [25] Dose-dependent effect
61 nM: IC50 [5]
45 nM: IC50 [11]
84 nM: IC50 [26]
> 10000 nM: IC50 [22]

CC(=NNC(=S)Nc1ccc(F)cc1)c1ccccn1 (mixture of isomers)
17 nM: IC50 [5]
> 10000 nM: IC50 [22]
10 nM: IC50 [26]
1.2 nM: IC50 [11]
active: Activity [1] | Activity [2] | Activity [3] | Activity [4] | Activity [5] Dose-dependent effect | Activity [6] | Activity [7] | Activity [8] | Activity [9] | Activity [10] | Activity [11] Dose-dependent effect | Activity [12] | Activity [13] | Activity [14] | Activity [15] | Activity [16] | Activity [17] | Activity [18] | Activity [19] | Activity [20] | Activity [21] | Activity [23] | Activity [24] | Activity [25] Dose-dependent effect

CC(=NNC(=S)Nc1cccc([N+](=O)[O-])c1)c1ccccn1 (mixture of isomers)
> 10000 nM: IC50 [22]
active: Activity [1] | Activity [2] | Activity [3] | Activity [4] | Activity [5] Dose-dependent effect | Activity [6] | Activity [7] | Activity [8] | Activity [9] | Activity [10] | Activity [11] Dose-dependent effect | Activity [12] | Activity [13] | Activity [14] | Activity [15] | Activity [16] | Activity [17] | Activity [18] | Activity [19] | Activity [20] | Activity [21] | Activity [23] | Activity [24] | Activity [25] Dose-dependent effect
38 nM: IC50 [11]
69 nM: IC50 [26]
140 nM: IC50 [5]

CC(=NNC(=S)Nc1ccccc1[N+](=O)[O-])c1ccccn1 (mixture of isomers)
4.3 nM: IC50 [26]
6.6 nM: IC50 [5]
> 10000 nM: IC50 [22]
active: Activity [1] | Activity [2] | Activity [3] | Activity [4] | Activity [5] Dose-dependent effect | Activity [6] | Activity [7] | Activity [8] | Activity [9] | Activity [10] | Activity [11] Dose-dependent effect | Activity [12] | Activity [13] | Activity [14] | Activity [15] | Activity [16] | Activity [17] | Activity [18] | Activity [19] | Activity [20] | Activity [21] | Activity [23] | Activity [24] | Activity [25] Dose-dependent effect
5.7 nM: IC50 [11]

CC(=NNC(=S)Nc1ccc([N+](=O)[O-])cc1)c1ccccn1 (mixture of isomers)
160 nM: IC50 [26]
active: Activity [1] | Activity [2] | Activity [3] | Activity [4] | Activity [5] Dose-dependent effect | Activity [6] | Activity [7] | Activity [8] | Activity [9] | Activity [10] | Activity [11] Dose-dependent effect | Activity [12] | Activity [13] | Activity [14] | Activity [15] | Activity [16] | Activity [17] | Activity [18] | Activity [19] | Activity [20] | Activity [21] | Activity [23] | Activity [24] | Activity [25] Dose-dependent effect
140 nM: IC50 [5]
52 nM: IC50 [11]
> 10000 nM: IC50 [22]
